This is an account of results in the RNAGym collection of RNA variant scans (doi:10.1126/science.aae0568).

Fewer inactive variants are shown than the library holds.

Sequences and labels used below:
B1: tRNA (parent)
chain: GUUCCGUUGGCGUAAUGGUAACGCGUCUCCCUCCUAAGGAGAAGACUGCGGGUUCGAGUCCCGUACGGAACG

The data set covers variants of B1. The data set is described as follows: yeast fitness relative to wild type (ratio to wild type); higher = fitter; tRNA-Arg(CCU), competitive growth, 37 C, YPD. In a few lines:
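A pool of Saccharomyces cerevisiae strains, each with a tRNA-Arg(CCU) gene variant at the native genomic locus, was competed in YPD at 37°C for 24 hours across six parallel replicates. The variants had been chemically synthesised at a 3% per-site mutation rate over 69 sites, and gene amplicons before and after competition were read by 100-nucleotide paired-end sequencing. Darwinian fitness relative to wild type rested on changes in genotype frequencies. Genotypes required ≥ 100 starting reads, and estimates < 0.5 were set to 0.5.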
For A21U C27G C33U C34A C66U, the yeast fitness was no more than 0.5.

Turning to A40C G48C, the yeast fitness was determined as 0.684.

In the case of U8C C11A U54C, the yeast fitness was no more than 0.5.

With A15C G50A C55U C61G, the yeast fitness came to 0.804.

With U28A C33G A36U A40G A70G, the yeast fitness is no more than 0.5.

Take A42U G52C: the yeast fitness was 0.694.

Regarding C4G A15G A20G G23A C34G G67A, the yeast fitness was no more than 0.5.

For the variant G50A A57G, the yeast fitness was found to be 0.944.

For G6C U47C C61U, the yeast fitness came to 0.533.

In the case of C5G A36C A42G C55U C62G A69U, the yeast fitness is no more than 0.5.

Regarding U2A U16G C66U, the yeast fitness was 0.806.

For the variant U2G C24A C46A A69U, the yeast fitness came out at 0.774.

For A20U A40G, the yeast fitness is 0.903.

For U2G C22U C66U, the yeast fitness came to 0.563.

Turning to U13A A42U G63A, the yeast fitness amounted to 0.699.

On to C4A C46U G68A, for which the yeast fitness worked out at 0.887.

On to G17A C22A A45C C46U C49U, for which the yeast fitness is no more than 0.5.

On to U2A C4A C5G A36G, for which the yeast fitness was determined as 0.524.

On to U16A C62U, for which the yeast fitness is 0.918.

For U16A G18A C31U, the yeast fitness is no more than 0.5.

For G6A U19C A20U C22U C27G, the yeast fitness is no more than 0.5.

As for C22U C31A C34U A36C A45C C61U U64A, the yeast fitness was no more than 0.5.

Regarding C5U G9A G10C G25A C33G G39A, the yeast fitness was no more than 0.5.

C4G C34U U35G A57G: the yeast fitness was no more than 0.5.

Take A14U G25A: the yeast fitness was found to be 0.686.

Regarding A42G C62A C66U, the yeast fitness is 0.614.

For the variant G6A C62U C66A, the yeast fitness was 0.548.

In the case of U8A G9C G38A A40C U59C, the yeast fitness was 0.638.

Regarding U26C C34U, the yeast fitness was found to be 0.716.

Turning to C11A A42C G51A A69C, the yeast fitness is no more than 0.5.

With A15U G18A C33G A42C, the yeast fitness is no more than 0.5.

Turning to G6A C27U A45C U59C C62U, the yeast fitness is no more than 0.5.

As for C4A G48C G51C A57U G68C, the yeast fitness is no more than 0.5.

In the case of U2A C4G G41A C55A, the yeast fitness is no more than 0.5.

For the variant U8A C11G C34G C60G A65U, the yeast fitness was no more than 0.5.

C5G C31A A45C: the yeast fitness is no more than 0.5.

Take A21U G48C C55A C66G G67C: the yeast fitness was 0.526.

As to C5A G17A A36G, the yeast fitness is no more than 0.5.

Turning to C11G G67A, the yeast fitness is 0.635.

For the variant C61A C62U A65U A69C, the yeast fitness is 0.52.

Regarding U13C C46G, the yeast fitness was determined as 0.97.

Regarding G44C G48A G58A, the yeast fitness is 0.881.

On to U13C A21C C27U G63A A65G, for which the yeast fitness was no more than 0.5.

For U3C A36C, the yeast fitness is 0.566.

On to U32C C46G C62U, for which the yeast fitness came out at 0.733.

On to C4A G41C C49U, for which the yeast fitness was no more than 0.5.

Regarding U3A C66G, the yeast fitness came to 0.669.

Turning to C5G G38C, the yeast fitness was 0.565.

For C30A C60A, the yeast fitness came to 0.619.

For the variant C11G C22G A45C, the yeast fitness is no more than 0.5.

For the variant C33U A65C, the yeast fitness is 0.664.

Regarding G41A G50C, the yeast fitness was 0.676.

For C5G C30U U54A, the yeast fitness worked out at 0.601.

On to U3A C5A C30G G38C C61A, for which the yeast fitness came to 0.655.

As for U59C G68A, the yeast fitness stood at 0.817.

As to U8C C29A U54A, the yeast fitness is no more than 0.5.

Consider U3A C30G C31U, for which the yeast fitness was no more than 0.5.

Consider C27A C31G G50A, for which the yeast fitness is 0.661.

Consider C4A C55G, for which the yeast fitness turned out to be 0.55.

As for C4G C11G C27G A57G U59G, the yeast fitness was no more than 0.5.

Turning to G10A G68C, the yeast fitness stood at 0.768.

For C11U C22A C29G C33U A70C, the yeast fitness came to 0.551.

With A40C C46U A65G G68C, the yeast fitness was found to be 0.59.

For the variant U16C G48C C62U A65G, the yeast fitness was no more than 0.5.

Regarding C5A C29A C34G G68C, the yeast fitness is no more than 0.5.

Turning to G18A C24A C62U, the yeast fitness was determined as 0.536.

Turning to G18A A37U U47A C62U, the yeast fitness was no more than 0.5.

As for A36G U64G C66A, the yeast fitness was no more than 0.5.

On to A14C A57C C62U, for which the yeast fitness was no more than 0.5.

On to C30A G39A, for which the yeast fitness worked out at 0.833.

Take C24U C30G C46G G52A G58A: the yeast fitness amounted to 0.559.

As for C49A C61U C62G, the yeast fitness was no more than 0.5.

As for U2C A15U, the yeast fitness was found to be 0.653.

For C5U C33A, the yeast fitness amounted to 0.737.

In the case of C5G C27G C33U G56A A69U, the yeast fitness came out at 0.52.

For U59A, the yeast fitness came to 0.973.

Turning to G12C A40G G50U C62U, the yeast fitness was no more than 0.5.

As to C34U G38C U54C, the yeast fitness is no more than 0.5.

With U2A U8G C22U U32C C33G G38A, the yeast fitness was no more than 0.5.

Turning to A14C A20U C31U G38C U59A, the yeast fitness is no more than 0.5.

Regarding G23A G51A C61A C66A, the yeast fitness turned out to be 0.545.

On to C4U G10C A14C C27G, for which the yeast fitness came to 0.546.

Turning to C11U C24G C33A A42G, the yeast fitness was no more than 0.5.

As to C4G G39C A45G A57C A65U C66U, the yeast fitness was determined as 0.796.

With U35C G41C, the yeast fitness is 0.718.

As for G51C G56A, the yeast fitness amounted to 0.698.

Take C5A A45U C55U G56A U59A C66G: the yeast fitness was no more than 0.5.

For the variant C29A A37G C60A C66U, the yeast fitness is no more than 0.5.

U7C G9C G23A A36C C66A: the yeast fitness was 0.544.

Regarding C27U A57G C60U, the yeast fitness was no more than 0.5.

Consider U2G C4U G23C, for which the yeast fitness stood at 0.567.

With U3G G41C G51C A57G, the yeast fitness is no more than 0.5.

For the variant C29G C31G C49A, the yeast fitness is no more than 0.5.

As to A20C G39C G41A, the yeast fitness worked out at 0.652.

As for C22G G23C A42U C62A, the yeast fitness was no more than 0.5.

In the case of A15U C29U, the yeast fitness was found to be 0.749.

On to U19C A57G, for which the yeast fitness is 0.945.

As to G6A G9C G44C C66U, the yeast fitness is no more than 0.5.

Turning to G58C G63A, the yeast fitness was found to be 0.873.

As to U3C C5U U8C U13C C29U C46A A65U C66A, the yeast fitness was no more than 0.5.

For C5G A15U G63A, the yeast fitness amounted to 0.551.

In the case of G18C C29U C30U C49U G67A, the yeast fitness is no more than 0.5.

A20U U28C G44A C46U G48A C49U C60G C62A C66G: the yeast fitness was no more than 0.5.

As for C5G C11U C31U, the yeast fitness was found to be 0.676.

Regarding C5U C11U C24U G44C, the yeast fitness was no more than 0.5.

For A20U A21C C27A A45G, the yeast fitness was no more than 0.5.

Regarding C5A U7A A21G, the yeast fitness was no more than 0.5.

Consider C27G A70U, for which the yeast fitness was found to be 0.74.

As for A15G G23A C60U, the yeast fitness is no more than 0.5.

Regarding A20G U28G C31U, the yeast fitness is 0.588.

Turning to C31G U32A A40C, the yeast fitness was no more than 0.5.

Turning to U8C U35C, the yeast fitness amounted to 0.899.

As to C27A G44C, the yeast fitness was 0.782.

For the variant C4A A45C G52A G67U, the yeast fitness stood at 0.577.

In the case of U8C U19C G23C U53C, the yeast fitness was no more than 0.5.

As for A20U C31A G52A C66U, the yeast fitness stood at 0.527.

Regarding C4A G48C, the yeast fitness was found to be 0.749.

Take C22U A57G A70U: the yeast fitness is 0.591.

Take G52A G63A: the yeast fitness came to 0.546.

Regarding U7A G18C C22U C24U C60U, the yeast fitness was no more than 0.5.

As for C30A A40C, the yeast fitness is 0.712.

As to C5G C30A A36G, the yeast fitness was 0.568.

C11U C49U G56A A65C: the yeast fitness was no more than 0.5.

Regarding A21U C55G, the yeast fitness worked out at 0.527.

With C4U A15C C30G G56A A69C A70G, the yeast fitness was no more than 0.5.

G17C C46A A65C: the yeast fitness was no more than 0.5.

For C5U C11U A14U, the yeast fitness came out at 0.57.

Turning to G6C A57U, the yeast fitness stood at 0.663.

With C4G G25C C46U G50A, the yeast fitness was 0.636.

A15G G23C G44A: the yeast fitness is no more than 0.5.

Turning to A21U C22A G50C, the yeast fitness turned out to be 0.575.

As for G25U A36U G56C A65C G67A, the yeast fitness was no more than 0.5.

As for C27U C29G C31A, the yeast fitness is no more than 0.5.

For the variant G9C C22U U26C G58C G68U, the yeast fitness was no more than 0.5.

With U3C G58A, the yeast fitness was 0.922.

Consider C24U C27A, for which the yeast fitness came out at 0.882.

Consider U2C A70C, for which the yeast fitness amounted to 0.972.

In the case of C4A G10A A21G C22G A65G, the yeast fitness is no more than 0.5.

With A14C A37C A65U, the yeast fitness was no more than 0.5.

On to A14G A43G, for which the yeast fitness was 0.932.

Turning to C30A C55U G68A, the yeast fitness is no more than 0.5.

Consider G12C U26A C33A C34G A69G, for which the yeast fitness is no more than 0.5.

As for A42C G48C A70U, the yeast fitness worked out at 0.666.

For U2G U19A A21G A42C G48C C49A, the yeast fitness is no more than 0.5.

On to C5U C11U A15U C31U C49U, for which the yeast fitness is no more than 0.5.

With C22G U28A C31G G39A C55A G68C, the yeast fitness was no more than 0.5.

As to C24U C30U, the yeast fitness was 0.744.

C4G C31A C33G G51C C60G: the yeast fitness was no more than 0.5.

In the case of C29U C33U U54A, the yeast fitness was no more than 0.5.

On to U2C C5G C33G C60A G67C, for which the yeast fitness is no more than 0.5.

As for U19A A21C G25C G68C, the yeast fitness turned out to be 0.752.

Turning to U2A U8A C24U, the yeast fitness is no more than 0.5.

Take C5G A20G A37G C46G A57C: the yeast fitness was no more than 0.5.

In the case of U13C C29A A69C, the yeast fitness was 0.576.

Regarding C5U C27U C34U G44A, the yeast fitness was found to be 0.547.

As to G9A C22A C60A, the yeast fitness worked out at 0.705.

For the variant C4A A14C U19A, the yeast fitness is no more than 0.5.

As to C11U A43C C66U, the yeast fitness was 0.699.

For C5U U19C C24A U28A C46G C62U A70U, the yeast fitness is no more than 0.5.

Regarding G48C A70C, the yeast fitness came out at 0.784.

For the variant U7C G41A A42C G50C A70G, the yeast fitness stood at 0.571.

C34G C66A: the yeast fitness is 0.543.

For G10A G23A C34G, the yeast fitness was no more than 0.5.

U2A G17C C24U C33U A36G U54C: the yeast fitness is no more than 0.5.

Regarding A45C G48A A70U, the yeast fitness turned out to be 0.654.

C24G C29G G39C C55A: the yeast fitness amounted to 0.592.

Take U3A G6A U16A C24G A37U C49U G67A: the yeast fitness is no more than 0.5.
